# Source: ChEMBL document CHEMBL4680306, “The 3-D conformational shape of N-naphthyl-cyclopenta[d]pyrimidines affects their potency as microtubule targeting agents and their antitumor activity” (Bioorg Med Chem, 2021)
# Active and inactive are the calls of the source. The rule behind the calls is not given here.
# How the values were obtained:
# M14 = assay: Cytotoxicity against human M14 cells assessed as inhibition of cell growth measured after 48 hrs by SRB assay; type: functional
# K562 = assay: Cytotoxicity against human K562 cells assessed as inhibition of cell growth measured after 48 hrs by SRB assay; type: functional
# SK-MEL-28 = assay: Cytotoxicity against human SK-MEL-28 cells assessed as inhibition of cell growth measured after 48 hrs by SRB assay; type: functional
# SW-620 = assay: Cytotoxicity against human SW-620 cells assessed as inhibition of cell growth measured after 48 hrs by SRB assay; type: functional
# U-251 [1] = assay: Cytotoxicity against human U251 cell line assessed as inhibition of cell growth after 48 hrs by SRB assay; type: functional, cell-based; conditions: U-251, 48 h
# HOP-92 = assay: Cytotoxicity against human HOP-92 cells assessed as inhibition of cell growth measured after 48 hrs by SRB assay; type: functional
# RXF 393 = assay: Cytotoxicity against human RXF 393 cells assessed as inhibition of cell growth measured after 48 hrs by SRB assay; type: functional
# [2] = Cytotoxicity against human SK-MEL-5 cells assessed as inhibition of cell growth measured after 48 hrs by SRB assay; type: functional
# [3] = Toxicity in NCr athymic nude nu/nu mouse xenografted human U251 cells assessed as body weight change at 50 mg/kg once in a week relative to temozolomide; type: organism-based; conditions: in vivo, 17.5 mg/kg, 168 h, in the assay text read “17.5 mg/kg twice in a week” for “50 mg/kg once in a week”
# Outline: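 NCr athymic nu/nu nude mice (8 wk; equal numbers of males and females) received 500,000 U251 glioma cells in the lateral flank. Once tumors were visible, mice were dosed with carrier (5% DMSO, 5% Kolliphor-15, 90% normal saline), temozolomide at 50 mg/kg/wk, or test compound at 17.5 mg/kg twice weekly until the end of the study. Body weight was monitored and tumors were caliper-measured twice weekly; n=6–8.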
# MDA-MB-435 [4] = assay: Antiproliferative activity against human MDA-MB-435 cell line assessed as inhibition of cell proliferation measured after 48 hrs by SRB assay; type: functional, cell-based; conditions: MDA-MB-435, 48 h
# Outline: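 MDA-MB-435 melanoma cells were assessed by sulforhodamine B assay. IC50 is the mean ± SD of at least three independent experiments, each run in triplicate.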
# BT-549 = assay: Cytotoxicity against human BT-549 cells assessed as inhibition of cell growth measured after 48 hrs by SRB assay; type: functional
# U-251 [5] = assay: Antitumour activity against human U251 cells xenografted in NCr athymic nude nu/nu mouse assessed as decrease in tumour growth at 17.5 mg/kg twice in a week; type: functional, organism-based
# Bos taurus = organism: Bos taurus; assay: Inhibition of [3H]colchicine binding to bovine tubulin at 1 uM measured after 10 mins by scintillation counting
# Outline: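 Purified bovine brain tubulin at 1.0 µM was mixed with 5.0 µM [3H]colchicine and inhibitor, plus components that stabilize colchicine binding, in 5% DMSO; tubulin was added last, on ice. Binding ran 10 min at 37 °C and was stopped with ice water. Mixtures were filtered through stacked DEAE-cellulose filters, and bound radiolabel was measured by scintillation counting.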
# SK-OV-3 [6] = assay: Antiproliferative activity against human SK-OV-3 cells assessed as decrease in cell growth measured after 48 hrs by SRB method; type: functional, cell-based; conditions: SK-OV-3, 48 h
# SN12C = assay: Cytotoxicity against human SN12C cells assessed as inhibition of cell growth measured after 48 hrs by SRB assay; type: functional
# HT-29 = assay: Cytotoxicity against human HT-29 cells assessed as inhibition of cell growth measured after 48 hrs by SRB assay; type: functional
# CCRF-CEM = assay: Cytotoxicity against human CCRF-CEM cells assessed as inhibition of cell growth measured after 48 hrs by SRB assay; type: functional
# [7] = Induction of microtubule depolymerisation in rat A-10 cell line measured after 18 hrs by indirect immunofluorescence method; conditions: a10
# Outline: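 Rat A-10 cells, chosen because they arrest in interphase without significant mitotic accumulation, were exposed to compounds for 18 h. Cellular microtubules were then visualized by indirect immunofluorescence. EC50 values come from at least three independent experiments.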
# 786-0 = assay: Cytotoxicity against human 786-0 cells assessed as inhibition of cell growth measured after 48 hrs by SRB assay; type: functional
# [8] = Antiproliferative activity against human SK-OV-3 MDR-1-6/6 cells expressing Pgp assessed as decrease in cell growth measured after 48 hrs by SRB method; type: functional; conditions: SK-OV-3, 48 h
# IGROV-1 = assay: Cytotoxicity against human IGROV-1 cells assessed as inhibition of cell growth measured after 48 hrs by SRB assay; type: functional
# TK-10 = assay: Cytotoxicity against human TK-10 cells assessed as inhibition of cell growth measured after 48 hrs by SRB assay; type: functional
# OVCAR-3 = assay: Cytotoxicity against human OVCAR-3 cells assessed as inhibition of cell growth measured after 48 hrs by SRB assay; type: functional
# HeLa = assay: Antiproliferative activity against human HeLa cells assessed as decrease in cell growth measured after 48 hrs by SRB method; type: functional, cell-based
# OVCAR-8 = assay: Cytotoxicity against human OVCAR-8 cells assessed as inhibition of cell growth measured after 48 hrs by SRB assay; type: functional
# MDA-MB-231 = assay: Cytotoxicity against human MDA-MB-231 cells assessed as inhibition of cell growth measured after 48 hrs by SRB assay; type: functional
# MDA-MB-435 [9] = assay: Cytotoxicity against human MDA-MB-435 cells assessed as inhibition of cell growth measured after 48 hrs by SRB assay; type: functional
# SK-MEL-2 = assay: Cytotoxicity against human SK-MEL-2 cells assessed as inhibition of cell growth measured after 48 hrs by SRB assay; type: functional
# COLO 205 = assay: Cytotoxicity against human COLO 205 cells assessed as inhibition of cell growth measured after 48 hrs by SRB assay; type: functional
# NCI-H460 = assay: Cytotoxicity against human NCI-H460 cells assessed as inhibition of cell growth measured after 48 hrs by SRB assay; type: functional
# [10] = Relative resistance, ratio of IC50 for antiproliferative activity against human SK-OV-3 MDR-1-6/6 cells expressing Pgp to IC50 antiproliferative activity against human SK-OV-3 cells; type: functional
# Malme-3M = assay: Cytotoxicity against human Malme-3M cells assessed as inhibition of cell growth measured after 48 hrs by SRB assay; type: functional
# NCI-H23 = assay: Cytotoxicity against human NCI-H23 cells assessed as inhibition of cell growth measured after 48 hrs by SRB assay; type: functional
# [11] = Inhibition of bovine tubulin polymerization assessed as reduction in extent of assembly preincubated for 15 mins followed by addition of reaction mixture measured after 20 mins by turbidimetric assay; design: species or system Bos taurus
# Outline: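 After chilling, GTP was added (0.4 mM final). Turbidity at 350 nm was read after a jump from 0 °C to 30 °C.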
# PC-3 = assay: Cytotoxicity against human PC-3 cells assessed as inhibition of cell growth measured after 48 hrs by SRB assay; type: functional
# SK-OV-3 [12] = assay: Cytotoxicity against human SK-OV-3 cells assessed as inhibition of cell growth measured after 48 hrs by SRB assay; type: functional
# MOLT-4 = assay: Cytotoxicity against human MOLT-4 cells assessed as inhibition of cell growth measured after 48 hrs by SRB assay; type: functional
# SR = assay: Cytotoxicity against human SR cells assessed as inhibition of cell growth measured after 48 hrs by SRB assay; type: functional
smiles,measurement,setting,value
COc1cccc2cc(N(C)c3nc(C)nc4c3CCC4)ccc12,GI50,M14,< 10 nM
same,GI50,K562,< 10 nM
same,GI50,SK-MEL-28,5630 nM
same,GI50,SW-620,< 10 nM
same,IC50,U-251 [1],17.6 nM
same,GI50,HOP-92,28.5 nM
same,GI50,RXF 393,< 10 nM
same,GI50,[2],< 10 nM
same,Activity,[3],Non-Toxic
same,IC50,MDA-MB-435 [4],2.8 nM
same,GI50,BT-549,< 10 nM
same,inhibition,U-251 [5],Active
same,inhibition,Bos taurus,86%
same,IC50,SK-OV-3 [6],2.7 nM
same,GI50,SN12C,< 10 nM
same,GI50,HT-29,< 10 nM
same,GI50,CCRF-CEM,< 10 nM
same,EC50,[7],4.5 nM
same,GI50,786-0,< 10 nM
same,IC50,[8],5.7 nM
same,GI50,IGROV-1,< 10 nM
same,GI50,TK-10,9320 nM
same,GI50,OVCAR-3,< 10 nM
same,IC50,HeLa,3.4 nM
same,GI50,OVCAR-8,< 10 nM
same,GI50,MDA-MB-231,< 10 nM
same,GI50,MDA-MB-435 [9],< 10 nM
same,GI50,SK-MEL-2,< 10 nM
same,GI50,COLO 205,< 10 nM
same,GI50,NCI-H460,< 10 nM
same,Ratio IC50,[10],2.1
same,GI50,Malme-3M,11500 nM
same,GI50,NCI-H23,< 10 nM
same,IC50,[11],980 nM
same,GI50,PC-3,< 10 nM
same,GI50,SK-OV-3 [12],< 10 nM
same,GI50,MOLT-4,< 10 nM
same,GI50,SR,< 10 nM
